# Compound activity deposited in PubChem by The Scripps Research Institute Molecular Screening Center.
# Only some compounds are listed: those with a hit (about 3.9% of all), similar ones and a draw of the others.
# M1 ag: activates human CHRM1 receptor; 360,000 compounds, 0.33% hits; CHO-K1 hM1, Fluo-8 calcium fluorescence, agonist mode; 0% DMSO, 100% acetylcholine EC100; AID 588814; activation, % at 3 µM; P11229;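 active = activation above the run's mean compound activation plus 3 SD, cut at about 16% in these data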;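 note: peak over basal fluorescence ratio within a 140 s kinetic read after compound addition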
# Target sequence (P11229 whole entry, looked up): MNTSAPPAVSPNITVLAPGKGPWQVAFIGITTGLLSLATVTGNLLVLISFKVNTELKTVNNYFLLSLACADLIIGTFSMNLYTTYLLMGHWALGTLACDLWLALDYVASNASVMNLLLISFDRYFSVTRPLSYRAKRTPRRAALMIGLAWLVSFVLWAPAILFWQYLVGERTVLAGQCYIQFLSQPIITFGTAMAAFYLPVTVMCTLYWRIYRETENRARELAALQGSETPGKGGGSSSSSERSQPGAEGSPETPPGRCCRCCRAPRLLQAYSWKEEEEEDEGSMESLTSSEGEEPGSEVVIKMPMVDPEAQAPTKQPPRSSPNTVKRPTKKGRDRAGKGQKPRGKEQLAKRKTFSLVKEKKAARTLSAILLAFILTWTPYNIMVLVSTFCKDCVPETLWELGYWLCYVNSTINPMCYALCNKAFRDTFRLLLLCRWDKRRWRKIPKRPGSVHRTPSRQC
# TAAR1 agonist: human TAAR1 agonism. Q96RJ0. CHO RD-HGA16 TAAR1, Fluo-8 calcium fluorescence; vehicle wells 0%, saturating PEA agonist 100%. activation, % at 3 µM. 360,000 compounds, 0.99% hits. AID 624467;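 active = activation above the mean activation of all test compounds in the run plus 3 SD, cut at about 38% in these data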
#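 Signal – calcium-sensitive Fluo-8 signal, excitation 470-495, emission 515-575 nm · System – RD-HGA16 (CHO) cells co-expressing Gα16 and hTAAR1 · Incubation – 17-24 h seeding, 75 min 37 °C dye, 30 min RT · Compound dosing – 3 µM single concentration · Repeats – no replicates (n 1)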
# TAAR1 antag: human TAAR1 antagonism | inhibition, % at 3 µM | AID 624466 | Q96RJ0 | CHO RD-HGA16 TAAR1, Fluo-8 calcium fluorescence, antagonist | 360,000 compounds, 1.5% hits;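 active = inhibition above a per-plate cutoff, the mean inhibition of test compounds on that plate plus 3 SD, cut at about 49% in these data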;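 note: 0% = DMSO plus EC80 beta-PEA response and 100% = DMSO alone without agonist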
#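 Material: RD-HGA16 CHO cells with stable hTAAR1 and Gα16; Dosing: single nominal final test compound concentration of 3 µM; Schedule: seeding 17-24 h prior, 75-min 37 °C, 30-min RT dye loading; Detection: kinetic Fluo-8 calcium fluorescence measurement; Measure: % inhibition from peak post-agonist over basal fluorescence ratio; Benchmarks: vehicle and agonist controls.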
# CHRM1 PAM: positive allosteric modulators of human M1 muscarinic receptor. P11229. CHO-K1 hM1, Fluo-8 calcium fluorescence, ACh EC20; 0% = ACh EC20, 100% = maximal ACh. activation, % at 3 µM. 360,000 compounds, 0.088% hits. AID 588819; in the data active = activation above about 19%, passing the limit was not always enough
# M1 antag: human CHRM1 antagonism; P11229; CHO-K1 hM1, Fluo-8 calcium fluorescence, ACh EC80 antagonist; inhibition, % at 3 µM; 360,000 compounds, 1.3% hits; AID 588852;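 active = percent inhibition above its own plate's cutoff, namely the mean of that plate's compound wells plus 3 SD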;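 note: peak over basal fluorescence ratio during 140 s after agonist addition; 0% = ACh EC80 plus DMSO and 100% = DMSO alone without agonist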
# m5-HT2A agonist: mouse HTR2A agonism via beta-arrestin recruitment; P35363; CHO-K1 mHTR2A beta-arrestin complementation, luminescence; percent of 30 µM serotonin response; activation, % at 7.6 µM; 360,000 compounds, 0.66% hits; AID 624169;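 active = activation above a run cutoff, the mean activation of all tested compounds plus 3 SD, cut at about 14% in these data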;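 note: 0% = plate median of compound wells and 100% = 30 µM serotonin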
# * = called active by the depositor; . = not tested or not shown.
SMILES,M1 ag,TAAR1 agonist,TAAR1 antag,CHRM1 PAM,M1 antag,m5-HT2A agonist
COC(=O)C1C(c2ccc(C)cc2)CC2CCC1N2C (configuration not stated),.,2,-2,.,.,.
Cc1ccc2c(c1)Oc1ccccc1N=C2,-1,-1,-15,-3,4,-6
O=[N+]([O-])c1cc(Cl)c(Cl)cc1Cl,-1,3,-1,-14,22*,3
Cc1ccc(N2C(=O)NC(=O)/C(=C\C=C\c3ccco3)C2=O)cc1,0,33,39,3,-8,0
c1ccc(CCNCc2cccs2)cc1,-8,39*,-2,2,-12,1
O=C1NCN(c2ccccc2)C12CCN(C(c1ccnc3ccccc13)c1nnnn1C1CCCC1)CC2 (configuration not stated),-5,6,-4,-1,-30,-3
Clc1ccc2c(c1)C(OC1CN3CCC1CC3)c1ccccc1CS2 (configuration not stated),-7,27,-3,-23,100*,-7
O=c1[nH]c(=S)n(CCC2=CCCCC2)c(O)c1C=NCCCn1ccnc1,-5,3,-14,-17,30*,4
Oc1c(Cl)cccc1Cc1cc(Cl)cc(Cl)c1O,3,0,18,-22,41*,5
CCCCn1c(=O)c(C(=O)Nc2ncccc2C)c(O)c2ccccc21,4,55*,7,-3,-5,0
O=[N+]([O-])c1cccc(NP(=O)(N2CC2)N2CC2)c1,1,1,-19,4,-8,-3
CCN(C(=O)COC(=O)c1cn(C)c2ccccc12)c1ccc(F)cc1,-3,6,5,8,-3,-4
O=C(Cn1c(=S)[nH]c2ccccc2c1=O)N1CCC2(CC1)OCCO2,-4,3,-4,-2,2,-4
C/C=C1/CC(C)C(C)(O)C(=O)OCC2CCN3CCC(OC1=O)C23 (configuration not stated),.,4,-19,.,.,-5
CCCCCCOc1ccc(CN2CCN(CCO)CC2)cc1,-13,6,-15,-19,23,-7
C/C(=N\Nc1ccccc1)c1c(O)n(C)c(=O)n(C)c1=O,-3,1,-2,8,-3,-1
CCCCOc1ccc(CN2CCN(CCO)CC2)cc1,-8,11,9,-19,33*,-1
O=C(COc1ccc(Cl)cc1)N(c1ccccc1Cl)C1CN2CCC1CC2 (configuration not stated),-6,4,6,-25,75*,-5
O=c1[nH]c(=O)n(Cc2ccco2)c(O)c1C=NCCCn1ccnc1,-5,5,-7,11,-16,4
OC(CCNCCc1c[nH]c2ccccc12)C(F)(F)F (configuration not stated),-3,15,-7,7,-13,9
O=C1NC(=O)C(=Cc2ccc(Sc3ccccc3)o2)C(=O)N1,-5,21,12,4,0,-7
COc1ccc(-[n+]2c(-c3ccccc3)cc(-c3ccc(C)cc3)cc2-c2ccccc2)cc1,-6,6,11,-30,86*,12
O=c1c2ccccc2nc(/C=C/c2ccc3c(c2)OCO3)n1-c1ccccc1,-3,7,18,-4,2,-6
CCOC(=O)C1(CCc2ccccc2)CCN(Cc2cccc3c2OCO3)CC1,-13,10,10,-34,34*,-5
NC1=Nc2ccccc2Oc2ccccc21,-3,40*,16,11,-9,-11
Cc1c(N=Cc2c(O)n(CCc3ccc(F)cc3)c(=O)[nH]c2=O)c(=O)n(-c2ccccc2)n1C,-7,-2,0,0,-24,-3
N#CC12c3ccccc3C(=O)N1Cc1cnnn1-c1ccccc12 (configuration not stated),-9,1,-7,2,3,3
